From ChEMBL document CHEMBL4304813 (ACS Med Chem Lett, 2019)
pIC50: −log10 of the molar value. ≈ marks a conversion by molar mass, not a printed value. Calls of active or inactive are those of the source. No cut-off for these calls is given here.

Species: Mus musculus
Experiment: Potency index, ratio of ITZ IC50 to test compound IC50 for inhibition of Hedgehog signaling pathway in mouse ASZ001 cells assessed as decrease in Gli1 mRNA expression after 48 hrs by qRT-PCR analysis
Type: cell-based
Conditions: not given

| Compound | Ratio IC50 |
| --- | --- |
| C[C@]1(c2ccc(Cl)cc2Cl)OC[C@@H](COc2ccc(N3CCN(C(=O)CCc4cccc(O)c4)CC3)cc2)O1 | 2 |

Test system: not listed separately
Experiment: Inhibition of Hedgehog signaling pathway in mouse ASZ001 cells assessed as decrease in Gli1 mRNA expression after 48 hrs by qRT-PCR analysis
Type: cell-based
Conditions: ASZ001, 48 h
In short: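 Hh-dependent murine basal cell carcinoma line ASZ001; read-out is Gli1 mRNA expression. IC50 given as mean ± SEM of at least two separate experiments, each run in triplicate.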

| Compound | pIC50 |
| --- | --- |
| C[C@]1(c2ccc(Cl)cc2Cl)OC[C@@H](COc2ccc(N3CCN(C(=O)c4ccccn4)CC3)cc2)O1 | 5.85 |
| C[C@]1(c2ccc(Cl)cc2Cl)OC[C@@H](COc2ccc(N3CCN(C(=O)N/N=C/c4ccc(O)cc4)CC3)cc2)O1 | 6.02 |
| C[C@]1(c2ccc(Cl)cc2Cl)OC[C@@H](COc2ccc(N3CCN(C(=O)/C=C/c4ccc(O)cc4)CC3)cc2)O1 | 6.44 |
| C[C@]1(c2ccc(Cl)cc2Cl)OC[C@@H](COc2ccc(N3CCN(C(=O)c4ccc(O)cc4)CC3)cc2)O1 | 6.24 |
| C[C@]1(c2ccc(Cl)cc2Cl)OC[C@@H](COc2ccc(N3CCN(C(=O)N/N=C/c4cccc(O)c4)CC3)cc2)O1 | 6.92 |
| C[C@]1(c2ccc(Cl)cc2Cl)OC[C@@H](COc2ccc(N3CCN(C(=O)c4ccncc4)CC3)cc2)O1 | 6.24 |
| C[C@]1(c2ccc(Cl)cc2Cl)OC[C@@H](COc2ccc(N3CCN(C(=O)c4ccc(N)cc4)CC3)cc2)O1 | 6.55 |
| CCC(C)n1ncn(-c2ccc(N3CCN(c4ccc(OCC5COC(Cn6cncn6)(c6ccc(Cl)cc6Cl)O5)cc4)CC3)cc2)c1=O (stereo unspecified) [ITRACONAZOLE] | 6.85 |
| C[C@]1(c2ccc(Cl)cc2Cl)OC[C@@H](COc2ccc(N3CCN(C(=O)CCc4ccc(O)c(O)c4)CC3)cc2)O1 | 7.05 |
| C[C@]1(c2ccc(Cl)cc2Cl)OC[C@@H](COc2ccc(N3CCN(C(=O)c4cccnc4)CC3)cc2)O1 | 5.89 |
| C[C@]1(c2ccc(Cl)cc2Cl)OC[C@@H](COc2ccc(N3CCN(C(=O)c4ccc([N+](=O)[O-])cc4)CC3)cc2)O1 | 6.80 |
| C[C@]1(c2ccc(Cl)cc2Cl)OC[C@@H](COc2ccc(N3CCNCC3)cc2)O1 | 7.66 |

Results, then the compound that gave them:

| pIC50 | Compound |
| --- | --- |
| 6.64 | C[C@]1(c2ccc(Cl)cc2Cl)OC[C@@H](COc2ccc(N3CCN(C(=O)CCc4ccccc4)CC3)cc2)O1 |
| 6.33 | C[C@]1(c2ccc(Cl)cc2Cl)OC[C@@H](COc2ccc(N3CCN(C(=O)CCCc4ccc(O)cc4)CC3)cc2)O1 |
| 6.24 | C[C@@]1(c2ccc(Cl)cc2Cl)OC[C@@H](COc2ccc(N3CCN(C(=O)N/N=C/c4cccc(O)c4)CC3)cc2)O1 |
| 7.09 | C[C@]1(c2ccc(Cl)cc2Cl)OC[C@@H](COc2ccc(N3CCN(C(=O)CCc4cccc(O)c4)CC3)cc2)O1 |
| 6.06 | C[C@]1(c2ccc(Cl)cc2Cl)OC[C@@H](COc2ccc(N3CCN(CCCc4cccc(O)c4)CC3)cc2)O1 |
| 6.42 | C[C@]1(c2ccc(Cl)cc2Cl)OC[C@@H](COc2ccc(N3CCN(C(=O)Cc4cccc(O)c4)CC3)cc2)O1 |
| 6.59 | C[C@]1(c2ccc(Cl)cc2Cl)OC[C@@H](COc2ccc(N3CCN(C(=O)CCc4ccc(O)cc4)CC3)cc2)O1 |
| 6.66 | C[C@]1(c2ccc(Cl)cc2Cl)OC[C@@H](COc2ccc(N3CCN(C(=O)/C=C/c4cccc(O)c4)CC3)cc2)O1 |
| 6.34 | COc1cccc(CCC(=O)N2CCN(c3ccc(OC[C@@H]4CO[C@](C)(c5ccc(Cl)cc5Cl)O4)cc3)CC2)c1 |
| 6.59 | C[C@]1(c2ccc(Cl)cc2Cl)OC[C@@H](COc2ccc(N3CCN(C(=O)c4cccc(O)c4)CC3)cc2)O1 |

Test system: not listed separately
Experiment: Solubility in PBS at pH 4 under shaking condition by HPLC analysis
Type: physicochemical
Conditions: not given

| Compound | solubility |
| --- | --- |
| C[C@]1(c2ccc(Cl)cc2Cl)OC[C@@H](COc2ccc(N3CCN(C(=O)N/N=C/c4ccc(O)cc4)CC3)cc2)O1 | 0.05 µM (≈ 0.0293 µg/mL) |
| C[C@]1(c2ccc(Cl)cc2Cl)OC[C@@H](COc2ccc(N3CCN(CCCc4cccc(O)c4)CC3)cc2)O1 | 0.13 µM (≈ 0.0725 µg/mL) |

Test system: not listed separately
Experiment: Solubility in PBS at pH 7.4 under shaking condition by HPLC analysis
Type: physicochemical
Conditions: not given

| Compound | solubility |
| --- | --- |
| C[C@]1(c2ccc(Cl)cc2Cl)OC[C@@H](COc2ccc(N3CCN(C(=O)N/N=C/c4ccc(O)cc4)CC3)cc2)O1 | 0.02 µM (≈ 0.0117 µg/mL) |
| C[C@]1(c2ccc(Cl)cc2Cl)OC[C@@H](COc2ccc(N3CCN(C(=O)CCc4ccc(O)c(O)c4)CC3)cc2)O1 | 0.84 µM (≈ 0.494 µg/mL) |

The remaining lines, values ahead:

| solubility | Compound |
| --- | --- |
| 0.03 µM (≈ 0.0171 µg/mL) | C[C@]1(c2ccc(Cl)cc2Cl)OC[C@@H](COc2ccc(N3CCN(C(=O)CCc4cccc(O)c4)CC3)cc2)O1 |
| 0.02 µM (≈ 0.0112 µg/mL) | C[C@]1(c2ccc(Cl)cc2Cl)OC[C@@H](COc2ccc(N3CCN(CCCc4cccc(O)c4)CC3)cc2)O1 |

Test system: not listed separately
Experiment: Microsomal stability in human liver microsomes assessed as half-life at 1 uM in presence of NADPH/phosphate buffer by LC-MS/MS analysis
Type: ADME, Microsome
Conditions: not given

| Compound | half-life at 1 µM |
| --- | --- |
| C[C@]1(c2ccc(Cl)cc2Cl)OC[C@@H](COc2ccc(N3CCN(C(=O)N/N=C/c4ccc(O)cc4)CC3)cc2)O1 | 11.4 min |
| C[C@]1(c2ccc(Cl)cc2Cl)OC[C@@H](COc2ccc(N3CCN(C(=O)CCc4ccc(O)c(O)c4)CC3)cc2)O1 | 6.6 min |
| C[C@]1(c2ccc(Cl)cc2Cl)OC[C@@H](COc2ccc(N3CCNCC3)cc2)O1 | 50.7 min |

Second part, the compound after the results:

| half-life at 1 µM | Compound |
| --- | --- |
| 3.2 min | C[C@]1(c2ccc(Cl)cc2Cl)OC[C@@H](COc2ccc(N3CCN(C(=O)CCc4cccc(O)c4)CC3)cc2)O1 |
| 14 min | C[C@]1(c2ccc(Cl)cc2Cl)OC[C@@H](COc2ccc(N3CCN(CCCc4cccc(O)c4)CC3)cc2)O1 |
| 20.4 min | C[C@]1(c2ccc(Cl)cc2Cl)OC[C@@H](COc2ccc(N3CCN(C(=O)Cc4cccc(O)c4)CC3)cc2)O1 |
| 15.9 min | C[C@]1(c2ccc(Cl)cc2Cl)OC[C@@H](COc2ccc(N3CCN(C(=O)c4cccc(O)c4)CC3)cc2)O1 |

Test system: not listed separately
Experiment: Microsomal stability in human liver microsomes assessed as intrinsic clearance at 1 uM in presence of NADPH/phosphate buffer by LC-MS/MS analysis
Type: ADME, Microsome
Conditions: read-out: CLH

| Compound | microsomal CLint at 1 µM |
| --- | --- |
| C[C@]1(c2ccc(Cl)cc2Cl)OC[C@@H](COc2ccc(N3CCN(C(=O)N/N=C/c4ccc(O)cc4)CC3)cc2)O1 | 60 µL/min/mg |
| C[C@]1(c2ccc(Cl)cc2Cl)OC[C@@H](COc2ccc(N3CCN(C(=O)CCc4ccc(O)c(O)c4)CC3)cc2)O1 | 105 µL/min/mg |
| C[C@]1(c2ccc(Cl)cc2Cl)OC[C@@H](COc2ccc(N3CCNCC3)cc2)O1 | 13.7 µL/min/mg |

Continued, values first:

| microsomal CLint at 1 µM | Compound |
| --- | --- |
| 218 µL/min/mg | C[C@]1(c2ccc(Cl)cc2Cl)OC[C@@H](COc2ccc(N3CCN(C(=O)CCc4cccc(O)c4)CC3)cc2)O1 |
| 50 µL/min/mg | C[C@]1(c2ccc(Cl)cc2Cl)OC[C@@H](COc2ccc(N3CCN(CCCc4cccc(O)c4)CC3)cc2)O1 |
| 33.9 µL/min/mg | C[C@]1(c2ccc(Cl)cc2Cl)OC[C@@H](COc2ccc(N3CCN(C(=O)Cc4cccc(O)c4)CC3)cc2)O1 |
| 43 µL/min/mg | C[C@]1(c2ccc(Cl)cc2Cl)OC[C@@H](COc2ccc(N3CCN(C(=O)c4cccc(O)c4)CC3)cc2)O1 |

Test system: not listed separately
Experiment: Drug metabolism in human liver microsomes assessed as increase in oxidized metabolite formation at 1 uM in presence of NADPH by LC-MS/MS analysis
Type: ADME, Microsome
Conditions: not given

| Compound | Drug metabolism |
| --- | --- |
| C[C@]1(c2ccc(Cl)cc2Cl)OC[C@@H](COc2ccc(N3CCN(C(=O)Cc4cccc(O)c4)CC3)cc2)O1 | Metabolite_Detected |

Test system: not listed separately
Experiment: Drug metabolism in human liver microsomes assessed as increase in 1-(4-(((2S,4R)-2-(2,4-dichlorophenyl)-2-methyl-1,3-dioxolan-4-yl)methoxy)phenyl)piperazine formation at 1 uM in presence of NADPH by LC-MS/MS analysis
Type: ADME, Microsome
Conditions: not given

| Compound | Drug metabolism |
| --- | --- |
| C[C@]1(c2ccc(Cl)cc2Cl)OC[C@@H](COc2ccc(N3CCN(C(=O)Cc4cccc(O)c4)CC3)cc2)O1 | Metabolite_Detected |

Test system: not listed separately
Experiment: Drug level in human liver microsomes treated with 1-(4-(4-(((2S,4R)-2-(2,4-dichlorophenyl)-2-methyl-1,3-dioxolan-4-yl)methoxy)phenyl)piperazin-1-yl)-3-(3-hydroxyphenyl)propan-1-one formation at 1 uM in presence of NADPH by LC-MS/MS analysis
Type: ADME, Microsome
Conditions: not given

| Compound | Drug uptake |
| --- | --- |
| C[C@]1(c2ccc(Cl)cc2Cl)OC[C@@H](COc2ccc(N3CCNCC3)cc2)O1 | Active |

Test system: not listed separately
Experiment: Drug level in human liver microsomes treated with 1-(4-(4-(((2S,4R)-2-(2,4-dichlorophenyl)-2-methyl-1,3-dioxolan-4-yl)methoxy)phenyl)piperazin-1-yl)-2-(3-hydroxyphenyl)ethanone assessed as increase in 1-(4-(((2S,4R)-2-(2,4-dichlorophenyl)-2-methyl-1,3-dioxolan-4-yl)methoxy)phenyl)piperazine formation at 1 uM in presence of NADPH by LC-MS/MS analysis
Type: ADME, Microsome
Conditions: not given

| Compound | Drug uptake |
| --- | --- |
| C[C@]1(c2ccc(Cl)cc2Cl)OC[C@@H](COc2ccc(N3CCNCC3)cc2)O1 | Active |

Species: Mus musculus
Experiment: Inhibition of Hedgehog signaling pathway in mouse C3H10T1/2 cells assessed as reduction in recombinant mouse sonic hedgehog/oxysterol-induced Gli1 mRNA expression by q-PCR analysis
Type: cell-based
Conditions: not given

| Compound | inhibition |
| --- | --- |
| C[C@]1(c2ccc(Cl)cc2Cl)OC[C@@H](COc2ccc(N3CCN(C(=O)CCc4cccc(O)c4)CC3)cc2)O1 | Active |
| CCC(C)n1ncn(-c2ccc(N3CCN(c4ccc(OCC5COC(Cn6cncn6)(c6ccc(Cl)cc6Cl)O5)cc4)CC3)cc2)c1=O (stereo unspecified) [ITRACONAZOLE] | Active |
| C[C@]1(c2ccc(Cl)cc2Cl)OC[C@@H](COc2ccc(N3CCNCC3)cc2)O1 | Active |

Test system: MEF
Experiment: Inhibition of Hedgehog signaling pathway in Sufu-deficient mouse MEF cells assessed as decrease in Gli1 mRNA expression by q-PCR analysis relative to control
Type: cell-based
Conditions: not given

| Compound | inhibition |
| --- | --- |
| CCC(C)n1ncn(-c2ccc(N3CCN(c4ccc(OCC5COC(Cn6cncn6)(c6ccc(Cl)cc6Cl)O5)cc4)CC3)cc2)c1=O (stereo unspecified) [ITRACONAZOLE] | inactive |
| C[C@]1(c2ccc(Cl)cc2Cl)OC[C@@H](COc2ccc(N3CCNCC3)cc2)O1 | inactive |

Test system: not listed separately
Experiment: Growth inhibition of human HC04 cells assessed as decrease in cell viability after 72 hrs by CellTiter96 AQueous non radioactive cell proliferation assay
Conditions: not given
In short: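 HC-04 is a human hepatocyte-derived line rich in drug-metabolizing enzymes. Anti-proliferative activity is reported as GI50.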

| Compound | GI50 at 72 h |
| --- | --- |
| C[C@]1(c2ccc(Cl)cc2Cl)OC[C@@H](COc2ccc(N3CCN(C(=O)CCc4cccc(O)c4)CC3)cc2)O1 | 13.2 µM |
| C[C@]1(c2ccc(Cl)cc2Cl)OC[C@@H](COc2ccc(N3CCNCC3)cc2)O1 | 27.3 µM |

Test system: not listed separately
Experiment: Aqueous solubility of the compound
Type: physicochemical
Conditions: buffer

| Compound | solubility |
| --- | --- |
| C[C@]1(c2ccc(Cl)cc2Cl)OC[C@@H](COc2ccc(N3CCN(C(=O)CCc4cccc(O)c4)CC3)cc2)O1 | Soluble |
| C[C@]1(c2ccc(Cl)cc2Cl)OC[C@@H](COc2ccc(N3CCNCC3)cc2)O1 | Soluble |
